# Published values collected from several papers.
# Protocols differ between the studies behind these lines.
# Target: Phosphorylase b kinase gamma catalytic chain, liver/testis isoform (PHKG2, Homo sapiens, UniProt P15735)
# Sequence (P15735 1-406, as in one of the studies): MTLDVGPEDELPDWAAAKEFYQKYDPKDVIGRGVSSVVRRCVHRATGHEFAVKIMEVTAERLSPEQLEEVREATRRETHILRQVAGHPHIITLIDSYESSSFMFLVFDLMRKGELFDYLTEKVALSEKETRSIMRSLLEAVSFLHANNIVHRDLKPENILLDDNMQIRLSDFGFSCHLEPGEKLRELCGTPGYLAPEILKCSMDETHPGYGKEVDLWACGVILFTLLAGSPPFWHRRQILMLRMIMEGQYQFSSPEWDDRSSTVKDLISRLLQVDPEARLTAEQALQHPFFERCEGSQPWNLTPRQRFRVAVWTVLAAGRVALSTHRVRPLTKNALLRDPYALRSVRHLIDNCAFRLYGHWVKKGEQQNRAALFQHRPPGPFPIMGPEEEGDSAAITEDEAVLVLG
SMILES,assay,conditions,remaining binding [%]
CNC(=O)Nc1ccc2c(c1)[C@@]1(CC2)OC(=O)N(CC(=O)N(Cc2ccc(F)cc2)[C@@H](C)C(F)(F)F)C1=O,"cell-free assay, competition with immobilised ligand",1 µM,100
C=CC(=O)N1CCC(C(=O)NCC(=O)N2CCN(c3nc(-c4cnc(N)nc4C(F)F)nc(N4CCOCC4)n3)CC2)CC1,"binding, competition with immobilised ligand",1 µM,89
O=C(c1ccc(Nc2ncc(Cl)c(-c3cc4ccccc4s3)n2)cc1)N1CCC(N2CCCC2)CC1,"binding, competition with immobilised ligand",1 µM,74
CN(C)c1nccc(-c2cnc3ncccn23)n1,binding,1 µM,89
O=C(NCC1CCOCC1)c1n[nH]cc1NC(=O)c1c(F)cccc1F,"binding, competition with immobilised ligand",1 µM,96
CN(CCCC(F)(F)F)c1nccc(-c2cnn3ncccc23)n1,binding,1 µM,100
Cc1cc(-n2nc(Cc3cc(F)cc(C(F)(F)F)c3)nc2C)ccc1C(N)=O,"cell-free assay, competition with immobilised ligand",1 µM,100
COc1ncc2cc3ccccc3nc2c1C#N,"cell-free assay, competition with immobilised ligand",5 µM,100
C[C@@H]1CCN(c2nccc(-c3cnn4ncccc34)n2)C1,binding,1 µM,72
Cc1cnc(Nc2ccc(C(=O)N3CCC(N4CCCC4)CC3)cc2)nc1-c1cc2ccccc2s1,"binding, competition with immobilised ligand",1 µM,51
O=C(NCCCC1CCCCC1)c1ccc(CNC(=O)c2cnn(-c3ccccc3)c2C(F)(F)F)cc1,"cell-free assay, competition with immobilised ligand",0.1 µM,100
Cc1cnn2ncc(-c3ccnc(N(C)C)n3)c2c1,binding,1 µM,95
COc1cnc(Nc2cccc(S(N)(=O)=O)c2)nc1N1CCN(c2ccccc2)CC1,"binding, competition with immobilised ligand",1 µM,82
C[C@H](c1cccc(C#N)c1)n1cc(Cl)cc(C(N)=O)c1=N,"cell-free assay, competition with immobilised ligand",1 µM,100
c1cncc(-c2cccc(Nc3nccc(NC4CCCCC4)n3)c2)c1,"binding, competition with immobilised ligand",10 µM,71
O=C(c1ccc(Nc2ncc(Cl)c(-c3ccc(Cl)s3)n2)cc1)N1CCC(N2CCCC2)CC1,"binding, competition with immobilised ligand",1 µM,66
FC(F)(F)Oc1cccc(-c2cnc3ccc(-c4ccncc4)nn23)c1,"cell-free assay, competition with immobilised ligand",5 µM,22
N[C@@H]1CCN(c2nccc(-c3cnn4ncccc34)n2)C1,binding,1 µM,84
CS(=O)(=O)N1CCCC(NC(=O)[C@H](CCC2CCCCC2)NC(=O)c2ccc(CNC(=O)c3cnc4ccccn34)cc2)C1 (stereo partly drawn),"cell-free assay, competition with immobilised ligand",0.1 µM,100
F[C@@H]1CCN(c2nccc(-c3cnn4ncccc34)n2)C1,binding,1 µM,100
Cc1c[nH]c2nccc(Oc3c(F)cc(Nc4cc(Cl)nc(N)n4)cc3F)c12,"cell-free assay, competition with immobilised ligand",0.1 µM,89
